# Screening data deposited in PubChem BioAssay by several laboratories.
# DAGLB inh: DAGLB lipase inhibitors, primary screen, biochemical, fluorescence, HTS. HEK293T DAGLB membrane lysate, EnzChek fluorogenic substrate. 340,000 tested, 0.059% active. AID 504411, 2011. inhibition, % at 5.17 µM; in the data active means inhibition above about 34%;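 further: 0% = enzyme with vehicle and 100% = wells lacking enzyme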
# Target sequence (Q8NCG7 whole entry, looked up): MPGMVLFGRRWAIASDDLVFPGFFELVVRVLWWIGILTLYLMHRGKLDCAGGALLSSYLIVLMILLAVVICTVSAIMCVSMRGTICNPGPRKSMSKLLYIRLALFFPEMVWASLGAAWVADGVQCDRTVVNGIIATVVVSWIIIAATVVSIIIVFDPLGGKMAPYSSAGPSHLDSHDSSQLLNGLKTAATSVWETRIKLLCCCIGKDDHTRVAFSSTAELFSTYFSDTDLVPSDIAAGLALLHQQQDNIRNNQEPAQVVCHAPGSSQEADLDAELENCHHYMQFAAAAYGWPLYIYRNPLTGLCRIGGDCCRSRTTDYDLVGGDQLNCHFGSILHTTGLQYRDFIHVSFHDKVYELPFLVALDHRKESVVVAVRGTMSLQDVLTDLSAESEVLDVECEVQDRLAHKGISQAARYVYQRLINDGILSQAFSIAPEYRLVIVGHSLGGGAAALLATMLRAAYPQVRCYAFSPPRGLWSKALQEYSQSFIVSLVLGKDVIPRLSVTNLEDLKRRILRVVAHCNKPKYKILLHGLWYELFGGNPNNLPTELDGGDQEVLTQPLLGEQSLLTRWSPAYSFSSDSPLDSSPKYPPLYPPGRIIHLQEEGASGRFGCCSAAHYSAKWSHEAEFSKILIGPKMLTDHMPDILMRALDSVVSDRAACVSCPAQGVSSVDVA
# FAS TE block: FAS thioesterase domain inhibitors, primary screen, biochemical, fluorescence intensity, uHTS. Fatty acid synthase (Homo sapiens), P49327. recombinant FAS-TE, OMFH fluorogenic substrate, fluorescence endpoint. 360,000 tested, 0.67% active. AID 602261, 2012. inhibition, % at 15 µM;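 active means compounds whose normalised, plate-corrected inhibition of enzyme fluorescence in the single-dose primary screen is 50% or more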;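 further: 0% = DMSO with enzyme and 100% = substrate without enzyme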
# hiPSC survival: enhancers of single-cell hiPSC survival, primary screen, ATPlite luminescence. 100% = ROCK inhibitor wells, 0% = DMSO. survival enhancement, % at 20 µM. 360,000 tested, 0.044% active. AID 602274, 2012; in the data active means survival enhancement above about 18%;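 further: cells exposed to compounds for 16 hours before the ATP read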
# SKN-1 block: suppressors of acrylamide-induced Pgst-4::GFP reporter in worms, primary screen, SKN-1 inhibitor project, whole organism, uHTS, GFP/RFP fluorescence ratio, strain VP596; 360,000 tested, 0.49% active; inhibition, % at 21.8 µM; C. elegans VP596 Pgst-4::GFP/RFP ratio, 24 h;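 active means interference check ratio from 0.5 to 1.5 plus GFP to RFP signal ratio inhibition reaching or exceeding a fixed threshold, cut at about 30% in these data, passing the limit was not always enough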
# MT1-MMP act inh: blockers of MT1-MMP proenzyme processing, primary screen, HT1080 RFP-PRO-GFP cells, GFP/RFP fluorescence; GFP/RFP ratio fluorescence, overnight; percent of plate control window, DMSO zero; GFP/RFP ratio change, % at 20 µM; AID 651647, 2012; Matrix metalloproteinase-14 (Homo sapiens), P50281; 360,000 tested, 0.061% active;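 active means GFP/RFP ratio change of at least 30% with cell ATP level not reduced by more than half and red fluorescence within 50% of control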
#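 system = RFP-PRO-GFP reporter HT1080 cells | dosing = 20 µM single dose, 1% DMSO | timing = overnight cell settling, then overnight compound exposure, 37 °C, 5% CO2 | read-out basis = GFP/RFP fluorescence ratio | controls = DMSO and RFP-L50D-GFP cell wells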
# The depositor's hits bear a star; . = not tested or not shown. This is a sample that favours compounds with a hit; in the whole collection about 1.3% have one here.
SMILES,DAGLB inh,FAS TE block,hiPSC survival,SKN-1 block,MT1-MMP act inh
CC(C)c1ccc(-c2nc3ccccc3s2)cc1,-11,23,-1,46*,-5
CC(NC(=O)Nc1nnc(C(F)(F)F)s1)(C(F)(F)F)C(F)(F)F,-3,-6,3,32*,-11
CCOc1ccc(-c2nc(-c3cccnc3)no2)cc1,-6,-1,-3,53*,0
S=c1[nH]nc(-c2ccco2)n1/N=C/c1c(Cl)cccc1Cl,0,7,-1,47*,2
O=[N+]([O-])c1ccc(O)c(/C=N/Nc2ccccn2)c1,17,8,-2,-3,-12
Cc1ccc(C(=O)N/C(=C\c2ccc([N+](=O)[O-])cc2)C(=O)NCCc2ccccc2)cc1,0,34,0,-15,3
O=c1c2ccccc2sc2ccccc12,-6,-1,4,43*,-8
CCOC(=O)c1cn(CC)c2cc(N3CCOCC3)c(F)cc2c1=O,-2,-4,-1,40*,-1
CN1CCN(C(=O)C2=NOC3(C2)C(=O)Nc2ccccc23)CC1 (centres undefined),.,-11,1,6,1
O=C(/C=C/[C@H]1O[C@@H](n2ccc(=O)[nH]c2=O)[C@H](O)[C@@H]1O)NCCCc1ccccc1,.,-6,-1,-12,1
O=C1c2ccccc2C(c2nnnn2-c2ccc3c(c2)OCCO3)N1Cc1cccs1 (centres undefined),.,-5,2,-1,1
CC(C)c1ccc(NC(=O)C2CC(=O)N(C3CCCC3)C2)cc1 (centres undefined),5,1,0,-8,-1
N#Cc1ccccc1NC(=O)Nc1cccc(Cl)c1,1,-6,2,41*,5
COCCNC(=O)C1(C)CCCN(C(=O)c2cc(OC)c(OC)c(OC)c2)C1 (centres undefined),.,-7,-2,-4,-4
C=CCn1c(-c2ccccc2)ccc(C#N)c1=O,-8,20,-2,65*,1
CCn1cc(C(=O)OCC(=O)NCc2ccc3c(c2)OCO3)c(=O)c2ccc(C)nc21,4,0,2,35*,3
O=C(C=Cc1ccccc1Cl)c1ccccc1,0,0,-3,-5,-1
CN(C)/C=C(\C=O)c1ccc(Cl)cc1Cl,1,-7,3,24,-1
COc1ccc(-c2nc3scc(-c4ccc(OC)c(OC)c4)c3c(=O)o2)cc1,2,9,1,9,3
COc1ccccc1OC(C)C(=O)Nc1nc(-c2ccc(S(=O)(=O)N3CCOCC3)cc2)cs1 (centres undefined),-8,46,-1,12,0
N#C/C(=C\c1ccco1)Sc1nc2ccccc2s1,-3,-7,0,45*,-4
Cc1ccc2c(c1)[C@H]1[C@H](CO2)[C@H](c2ccccc2)[C@]2(C)C(=O)Nc3ccc(Cl)cc3C(=O)N12,-4,33,3,10,-23
CN(Cc1ccco1)C(=O)[C@H](Cc1ccccc1)NC(=O)CC[C@H]1O[C@@H](n2ccc(=O)[nH]c2=O)[C@H](O)[C@@H]1O,.,-3,0,-6,0
Oc1c(N=Nc2ccc(F)cc2)ccc2ccccc12,26,3,0,73,23
O=c1c2ccccc2nnn1Cc1ccc(Br)cc1,-4,18,0,36*,-3
O=C(Nc1ccncc1)c1cc(S(=O)(=O)N2CCOCC2)ccc1Cl,1,-12,26*,3,0
COC(=O)C1(Cc2ccccc2)NC(c2ccc(F)cc2)C2C(=O)N(C)C(=O)C21 (centres undefined),-4,1,0,-8,7
CCCCOC(=O)Nc1ccc(C(C)C)cc1,-10,14,-1,33*,2
COc1ccc(C(C)(O)c2nc(-c3cnc4ccccc4c3)cs2)cc1 (centres undefined),.,18,7,12,-5
